Experimental data from ChEMBL document CHEMBL3739331, “Synthesis and Bioactivities of Kanamycin B-Derived Cationic Amphiphiles” (J Med Chem, 2015).
Values after ≈ are worked out from the molar mass of the structure shown. Active and inactive are the calls of the source. The rule behind the calls is not given here.

Legend:
Listeria monocytogenes [1] = test: Resistance index, ratio of MIC for Listeria monocytogenes ATCC 19115 after 6-passage to MIC for Listeria monocytogenes ATCC 19115 by microdilution method; assay type: functional
How it was run: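 Cells grown at subinhibitory concentration (1/2 MIC) seed each next round. The index compares the MIC at a later passage with the starting MIC.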

Candida albicans [2] = test: Antifungal activity against azole-resistant Candida albicans ATCC 64124 assessed as cell membrane permeabilization at 62.5 ug/ml after 1 hr by propidium iodide-staining based fluorescence microscopic analysis (reference value: <2%); assay type: functional
[3] = Hemolytic activity against mouse RBC at 100 to 500 ug/ml after 60 mins; assay type: ADME, cell-based; details: erythrocyte, 1 h
A549 = test: Cytotoxicity against human A549 cells after 24 hrs by resazurin assay; assay type: cell-based; details: human, a549, 24 h
[4] = Cytotoxicity against human BEAS2B cells after 24 hrs by resazurin assay; assay type: cell-based, BEAS-2B; details: human, beas-2b
Klebsiella pneumoniae = test: Antibacterial activity against Klebsiella pneumoniae ATCC 27736 by microdilution method; assay type: functional
How it was run: (§1)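 Broth microdilution MIC against the named bacterial strain, reported in μg/mL; each determination run at least in duplicate.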

Bacillus subtilis = test: Antibacterial activity against Bacillus subtilis 168 by microdilution method; assay type: functional; details: subsp. subtilis str. 168; how it was run: as §1
Listeria monocytogenes [5] = test: Antibacterial activity against Listeria monocytogenes ATCC 19115 by microdilution method; assay type: functional; how it was run: as §1
Staphylococcus aureus [6] = test: Antibacterial activity against methicillin-resistant Staphylococcus aureus by microdilution method; assay type: functional
How it was run: (§2)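 Broth microdilution MIC, in μg/mL, against a panel of Gram-positive and Gram-negative strains. Run at least in duplicate.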

[7] = tested on: Mycolicibacterium smegmatis; test: Antibacterial activity against Mycobacterium smegmatis MC2 155 by microdilution method; assay type: functional; details: str. MC2 155; how it was run: as §2
Staphylococcus aureus [8] = test: Antibacterial activity against Staphylococcus aureus ATCC 29213 by microdilution method; assay type: functional; how it was run: as §1
Staphylococcus aureus [9] = test: Antibacterial activity against Staphylococcus aureus NRS382 (USA 100) by microdilution method; assay type: functional; how it was run: as §1
Staphylococcus aureus [10] = test: Antibacterial activity against Staphylococcus aureus NRS383 (USA 200) by microdilution method; assay type: functional; how it was run: as §1
Staphylococcus aureus [11] = test: Antibacterial activity against Staphylococcus aureus NRS385 (USA 300) by microdilution method; assay type: functional; how it was run: as §2
Staphylococcus aureus [12] = test: Antibacterial activity against Staphylococcus aureus NRS22 (USA 600) by microdilution method; assay type: functional; how it was run: as §1
[13] = tested on: Staphylococcus epidermidis; test: Antibacterial activity against Staphylococcus epidermidis ATCC 12228 by microdilution method; assay type: functional; how it was run: as §1
Enterococcus = test: Antibacterial activity against vancomycin-resistant Enterococcus by microdilution method; assay type: functional; how it was run: as §2
Acinetobacter baumannii = test: Antibacterial activity against Acinetobacter baumannii ATCC 19606 by microdilution method; assay type: functional; how it was run: as §1
Enterobacter cloacae = test: Antibacterial activity against Enterobacter cloacae ATCC 13047 by microdilution method; assay type: functional; how it was run: as §1
Escherichia coli = test: Antibacterial activity against Escherichia coli MC1061 by microdilution method; assay type: functional; how it was run: as §2
Pseudomonas aeruginosa = test: Antibacterial activity against Pseudomonas aeruginosa ATCC 27853 by microdilution method; assay type: functional; how it was run: as §1
Salmonella enterica = test: Antibacterial activity against Salmonella enterica ATCC 14028 by microdilution method; assay type: functional; how it was run: as §1
[14] = Activity of AAC(3)-4 (unknown origin) assessed as compound conversion to monoacetylated product incubated for 20 hrs by TLC analysis
[15] = tested on: Mycobacterium tuberculosis; test: Activity of Mycobacterium tuberculosis AAC(2')-1c assessed as compound conversion to monoacetylated product incubated for 20 hrs by TLC analysis
Serratia marcescens = test: Activity of Serratia marcescens AAC(6')-2d assessed as compound conversion to monoacetylated product incubated for 20 hrs by TLC analysis
[16] = Activity of Mycobacterium tuberculosis AAC(2')-1c/AAC(3)-4 (unknown origin) assessed as compound conversion to 3'-acetylated product incubated for 20 hrs by TLC analysis
[17] = Activity of Mycobacterium tuberculosis AAC(2')-1c/Serratia marcescens AAC(6')-2d assessed as compound conversion to 6'-monoacetylated product incubated for 20 hrs by TLC analysis
[18] = Activity of AAC(3)-4 (unknown origin)/Serratia marcescens AAC(6')-2d assessed as compound conversion to 3'-acetylated product incubated for 20 hrs by TLC analysis
[19] = Activity of Mycobacterium tuberculosis […]/AAC(3)-4 (unknown origin)/Serratia marcescens AAC(6')-2d (unknown origin) assessed as compound conversion to diacetylated adduct incubated for 20 hrs by TLC analysis
Candida albicans [20] = test: Antifungal activity against azole-resistant Candida albicans ATCC 10231 after 48 hrs by microbroth dilution method; assay type: functional; details: ATCC 10231, 48 h
How it was run: (§3)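 Yeast MIC by broth microdilution, run in duplicate. The aminoglycoside compounds are read as MIC-0 (complete inhibition). Azoles are read as MIC-2 (50% inhibition).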

Candida albicans [21] = test: Antifungal activity against azole-resistant Candida albicans ATCC 64124 after 48 hrs by microbroth dilution method; assay type: functional; details: ATCC 64124, 48 h; how it was run: as §3
Candida albicans [22] = test: Antifungal activity against azole-susceptible Candida albicans ATCC MYA-2876 after 48 hrs by microbroth dilution method; assay type: functional; details: ATCC MYA-2876, 48 h; how it was run: as §3
Candida albicans [23] = test: Antifungal activity against azole-resistant Candida albicans ATCC 90819 after 48 hrs by microbroth dilution method; assay type: functional; details: ATCC 90819, 48 h; how it was run: as §3
Candida albicans [24] = test: Antifungal activity against azole-susceptible Candida albicans ATCC MYA-2310 after 48 hrs by microbroth dilution method; assay type: functional; details: ATCC MYA-2310, 48 h; how it was run: as §3
Candida albicans [25] = test: Antifungal activity against azole-resistant Candida albicans MYA-1237 after 48 hrs by microbroth dilution method; assay type: functional; details: MYA-1237, 48 h; how it was run: as §3
Candida albicans [26] = test: Antifungal activity against azole-resistant Candida albicans MYA-1003 after 48 hrs by microbroth dilution method; assay type: functional; details: MYA-1003, 48 h; how it was run: as §3
Aspergillus nidulans = test: Antifungal activity against Aspergillus nidulans ATCC 38163 after 48 hrs by microbroth dilution method; assay type: functional; details: ATCC 38163, 48 h
How it was run: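 Filamentous fungus MIC by broth microdilution, run in duplicate. All compounds are read as MIC-0 (complete inhibition).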

Candida albicans [27] = test: (§4) Antifungal activity against azole-resistant Candida albicans ATCC 10231 after 48 hrs in presence of (2R,3S,4R,5R,6R)-5-amino-2-(aminomethyl)-6-((1R,2S,3S,4R,6S)-4,6-diamino-3-((2S,3R,4S,5S,6S)-4-amino-6-(dodecylthiomethyl)-3,5-dihydroxytetrahydro-2H-pyran-2-yloxy)-2-hydroxycyclohexyloxy)tetrahydro-2H-pyran-3,4-diol by checkerboard microdilution assay; assay type: functional; details: ATCC 10231, 48 h
How it was run: (§5)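 Checkerboard combinations of the aminoglycoside amphiphile with posaconazole against yeast strains, run in duplicate. Each agent's MIC is taken alone and in combination. The fractional inhibitory concentration index (FICI) is calculated to classify the interaction.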

Candida albicans [28] = test: as §4, with “64124” for “10231”; assay type: functional; details: ATCC 64124, 48 h; how it was run: as §5
Candida albicans [29] = test: as §4, with “azole-susceptible” for “azole-resistant”, “MYA-2876” for “10231”; assay type: functional; details: ATCC MYA-2876, 48 h; how it was run: as §5
Candida albicans [30] = test: as §4, with “90819” for “10231”; assay type: functional; details: ATCC 90819, 48 h; how it was run: as §5
Candida albicans [31] = test: as §4, with “azole-susceptible” for “azole-resistant”, “MYA-2310” for “10231”; assay type: functional; details: ATCC MYA-2310, 48 h; how it was run: as §5
Candida albicans [32] = test: as §4, with “MYA-1237” for “ATCC 10231”; assay type: functional; details: MYA-1237, 48 h; how it was run: as §5
Candida albicans [33] = test: as §4, with “MYA-1003” for “ATCC 10231”; assay type: functional; details: MYA-1003, 48 h; how it was run: as §5
Candida albicans [34] = test: as §4, with “10231 assessed as fractional inhibition” for “10231”; assay type: functional; details: ATCC 10231, 48 h; how it was run: as §5
Candida albicans [35] = test: as §4, with “64124 assessed as fractional inhibition” for “10231”; assay type: functional; details: ATCC 64124, 48 h; how it was run: as §5
Candida albicans [36] = test: as §4, with “azole-susceptible” for “azole-resistant”, “MYA-2876 assessed as fractional inhibition” for “10231”; assay type: functional; details: ATCC MYA-2876, 48 h; how it was run: as §5
Candida albicans [37] = test: as §4, with “90819 assessed as fractional inhibition” for “10231”; assay type: functional; details: ATCC 90819, 48 h; how it was run: as §5
Candida albicans [38] = test: as §4, with “azole-susceptible” for “azole-resistant”, “MYA-2310 assessed as fractional inhibition” for “10231”; assay type: functional; details: ATCC MYA-2310, 48 h; how it was run: as §5
Candida albicans [39] = test: as §4, with “MYA-1237 assessed as fractional inhibition” for “ATCC 10231”; assay type: functional; details: MYA-1237, 48 h; how it was run: as §5
Candida albicans [40] = test: as §4, with “MYA-1003 assessed as fractional inhibition” for “ATCC 10231”; assay type: functional; details: MYA-1003, 48 h; how it was run: as §5

NC[C@H]1O[C@H](O[C@H]2[C@H](O)[C@@H](O[C@H]3O[C@H](CO)[C@@H](O)[C@H](N)[C@H]3O)[C@H](N)C[C@@H]2N)[C@H](N)[C@@H](O)[C@@H]1O [BEKANAMYCIN]
Ratio (Listeria monocytogenes [1]): 4
Activity (Candida albicans [2]): 5%
Activity [3]: Non-toxic
Activity (A549): Non-toxic
Activity [4]: Non-toxic
MIC (Klebsiella pneumoniae): 4 µg/mL (≈ 8.27 µM)
MIC (Bacillus subtilis): 4 µg/mL (≈ 8.27 µM)
MIC (Listeria monocytogenes [5]): ≤ 0.25 µg/mL
MIC (Staphylococcus aureus [6]): > 128 µg/mL
MIC [7]: ≤ 0.25 µg/mL
MIC (Staphylococcus aureus [8]): ≤ 0.25 µg/mL
MIC (Staphylococcus aureus [9]): > 128 µg/mL
MIC (Staphylococcus aureus [10]): 128 µg/mL (≈ 265 µM)
MIC (Staphylococcus aureus [11]): 32 µg/mL (≈ 66.2 µM)
MIC (Staphylococcus aureus [12]): 32 µg/mL (≈ 66.2 µM)
MIC [13]: 0.5 µg/mL (≈ 1.03 µM)
MIC (Enterococcus): > 128 µg/mL
MIC (Acinetobacter baumannii): 4 µg/mL (≈ 8.27 µM)
MIC (Enterobacter cloacae): 0.5 µg/mL (≈ 1.03 µM)
MIC (Escherichia coli): 2 µg/mL (≈ 4.14 µM)
MIC (Pseudomonas aeruginosa): 16 µg/mL (≈ 33.1 µM)
MIC (Salmonella enterica): 2 µg/mL (≈ 4.14 µM)
Activity [14]: Active
Activity [15]: Active
Activity (Serratia marcescens): Active
Activity [16]: inactive
Activity [17]: inactive
Activity [18]: inactive
Activity [19]: Active
MIC (Candida albicans [20]): > 125 µg/mL
MIC (Candida albicans [21]): > 125 µg/mL
MIC (Candida albicans [22]): > 125 µg/mL
MIC (Candida albicans [23]): > 125 µg/mL
MIC (Candida albicans [24]): > 125 µg/mL
MIC (Candida albicans [25]): > 125 µg/mL
MIC (Candida albicans [26]): > 125 µg/mL
MIC (Aspergillus nidulans): > 125 µg/mL

CC[C@@H]([C@H](C)O)n1ncn(-c2ccc(N3CCN(c4ccc(OC[C@@H]5CO[C@@](Cn6cncn6)(c6ccc(F)cc6F)C5)cc4)CC3)cc2)c1=O [POSACONAZOLE]
MIC (Candida albicans [27]): 0.06 µg/mL
MIC (Candida albicans [28]): 0.78 µg/mL
MIC (Candida albicans [29]): 0.78 µg/mL
MIC (Candida albicans [30]): 0.78 µg/mL
MIC (Candida albicans [31]): 0.39 µg/mL
MIC (Candida albicans [32]): 0.78 µg/mL
MIC (Candida albicans [33]): 0.78 µg/mL
MIC (Candida albicans [34]): 0.06 µg/mL
MIC (Candida albicans [35]): 1.56 µg/mL
MIC (Candida albicans [36]): 1.56 µg/mL
MIC (Candida albicans [37]): 0.78 µg/mL
MIC (Candida albicans [38]): 1.56 µg/mL
MIC (Candida albicans [39]): 0.78 µg/mL
MIC (Candida albicans [40]): 1.56 µg/mL
MIC50 (Candida albicans [20]): 0.5 µg/mL (≈ 0.713 µM)
MIC50 (Candida albicans [21]): > 62.5 µg/mL
MIC50 (Candida albicans [22]): 7.8 µg/mL (≈ 11.1 µM)
MIC50 (Candida albicans [23]): 31.2 µg/mL (≈ 44.5 µM)
MIC50 (Candida albicans [25]): 15.6 µg/mL (≈ 22.3 µM)
MIC50 (Candida albicans [26]): 15.6 µg/mL (≈ 22.3 µM)
MIC (Aspergillus nidulans): ≤ 1.95 µg/mL
